Measurements: PMC3644109 (Nature Communications, 2013)
One block for each molecule: values may come before it.

What was measured:
AtALMT9 [1] = target: T1, AtALMT9 (Arabidopsis thaliana, UniProt Q9LS46); assay: patch clamp of excised cytosolic-side-out vacuolar patches, Hill fit; type: cell-based
T1 sequence (Q9LS46 1-598): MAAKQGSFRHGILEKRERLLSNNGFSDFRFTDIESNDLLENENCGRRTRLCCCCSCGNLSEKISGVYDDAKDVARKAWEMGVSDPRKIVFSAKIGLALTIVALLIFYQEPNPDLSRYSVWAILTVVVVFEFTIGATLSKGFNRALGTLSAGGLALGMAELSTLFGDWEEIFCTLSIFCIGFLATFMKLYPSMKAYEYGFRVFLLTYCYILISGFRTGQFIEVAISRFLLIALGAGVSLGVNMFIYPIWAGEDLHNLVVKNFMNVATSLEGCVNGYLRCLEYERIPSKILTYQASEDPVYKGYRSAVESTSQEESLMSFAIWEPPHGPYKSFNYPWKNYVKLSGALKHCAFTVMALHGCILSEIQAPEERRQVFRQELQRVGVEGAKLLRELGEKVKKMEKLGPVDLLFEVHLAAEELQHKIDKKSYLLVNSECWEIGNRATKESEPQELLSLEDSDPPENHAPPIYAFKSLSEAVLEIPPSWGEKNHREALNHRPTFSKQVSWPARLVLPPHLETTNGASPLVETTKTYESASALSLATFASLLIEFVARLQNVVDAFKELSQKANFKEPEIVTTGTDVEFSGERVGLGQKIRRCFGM

AtALMT9 [2] = target: T1, AtALMT9; assay: patch clamp of excised cytosolic-side-out vacuolar patches, chloride current; type: biochemical; conditions: activator; 1 mM cytosolic; 100 mM chloride bath, pH 7.5
In short: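 Vacuoles came from transiently transformed N. benthamiana leaves expressing the channel (2–3 days post-agroinfiltration) and were released from mesophyll protoplasts by EDTA and mild osmotic shock. Excised cytosolic-side-out patches (seal >2 GΩ) were held in symmetrical chloride: pipette 100 mM HCl pH 6, bath 100 mM HCl, 3 mM MgCl₂, 0.1 mM CaCl₂ pH 7.5. Test compound was perfused on the cytosolic side. Steady currents were compared at -120 mV, before versus after.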

AtALMT9 [3] = target: T1, AtALMT9; assay: patch clamp of excised cytosolic-side-out vacuolar patches, chloride current; type: biochemical; conditions: activator, not permeant, -120 mV, chloride bath, pH 7.5
[4] = substrate: O=C(O)C[C@H](O)C(=O)O; assay: cells, lysate or membranes; conditions: malate transport into vacuole

Molecule: O=C(O)c1cccc(C(=O)O)c1 [isophtalate]
fold increase of chloride current (AtALMT9 [3]): 2.1±0.1 fold

B1: AtALMT9 (Arabidopsis thaliana) (protein)
chain: MAAKQGSFRHGILEKRERLLSNNGFSDFRFTDIESNDLLENENCGRRTRLCCCCSCGNLSEKISGVYDDAKDVARKAWEMGVSDPRKIVFSAKIGLALTIVALLIFYQEPNPDLSRYSVWAILTVVVVFEFTIGATLSKGFNRALGTLSAGGLALGMAELSTLFGDWEEIFCTLSIFCIGFLATFMKLYPSMKAYEYGFRVFLLTYCYILISGFRTGQFIEVAISRFLLIALGAGVSLGVNMFIYPIWAGEDLHNLVVKNFMNVATSLEGCVNGYLRCLEYERIPSKILTYQASEDPVYKGYRSAVESTSQEESLMSFAIWEPPHGPYKSFNYPWKNYVKLSGALKHCAFTVMALHGCILSEIQAPEERRQVFRQELQRVGVEGAKLLRELGEKVKKMEKLGPVDLLFEVHLAAEELQHKIDKKSYLLVNSECWEIGNRATKESEPQELLSLEDSDPPENHAPPIYAFKSLSEAVLEIPPSWGEKNHREALNHRPTFSKQVSWPARLVLPPHLETTNGASPLVETTKTYESASALSLATFASLLIEFVARLQNVVDAFKELSQKANFKEPEIVTTGTDVEFSGERVGLGQKIRRCFGM
Km [4]: 27 mM

Other lines, results leading:

EC50 (AtALMT9 [1]): 300 µM
Molecule: O=C(O)C[C@H](O)C(=O)O [malate]

fold increase of chloride current at 1 mM (AtALMT9 [2]): 5.7±0.4 fold
Molecule: O=C(O)/C=C/C(=O)O [fumarate]

fold increase of chloride current at 1 mM (AtALMT9 [2]): 2.0±0.2 fold
Molecule: O=C(O)CC(=O)C(=O)O [oxaloacetate]
